# Reference: ChEMBL document CHEMBL1125182, “A new class of analogues of the bifunctional radiosensitizer alpha-(1-aziridinylmethyl)-2-nitro-1H-imidazole-1-ethanol (RSU 1069): the cycloalkylaziridines” (J Med Chem, 1991)
# Legend:
# [1] = Partition coefficient measured between octanol and 0.05 M NH4PO4 (pH 7.4) using shake-flask method; type: physicochemical; details: octanol/0.05 M NH4PO4 buffer
# [2] = (§1) IC50 of oxic to that of IC50 of hypoxic was determined in V79 cells; hypoxia selective cytotoxicity.; type: functional, Cricetulus griseus
# How it was run: (§2)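 V79-171b Chinese hamster cells in RPMI 1640 with 10% fetal calf serum, plated and incubated ca. 18 h at 37 °C, then exposed to a range of compound concentrations for 1 h at 37 °C under oxic or hypoxic conditions. Cells rinsed, colonies grown; ratio taken as IC50(oxic)/IC50(hypoxic). Means of replicate experiments agreeing within ±20%.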
# [3] = Sensitizer enhancement ratio(SER) determined at the maximum nontoxic dose by measuring the number of cells killed at a conc 3.0 mM (in vitro)
# [4] = Sensitizer enhancement ratio(SER) determined at the maximum nontoxic dose by measuring the number of cells killed at a conc 2 mM (in vitro); type: functional, Cricetulus griseus
# Cricetulus griseus = species on record: Cricetulus griseus; test: The efficiency of radiosensitization is the concentration required to give an SER of 1.6 (in vitro); type: functional
# How it was run: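 Chinese hamster V79-171b monolayers in RPMI 1640 with 10% FCS, plated ~18 h at 37 °C. Made hypoxic with 95% N2/5% CO2 for 1 h, then given X-rays (320 kV, ~1.5 Gy/min) at room temperature. Drug removed after irradiation; colonies of ≥50 cells scored after 6-7 days. SER is the dose ratio for 25% survival on hypoxic curves ±compound; C1.6 read from SER-versus-concentration plot.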
# [5] = Sensitizer enhancement ratio(SER) determined at the maximum nontoxic dose by measuring the number of cells killed at a conc 3 mM (in vitro); type: functional, Cricetulus griseus
# How it was run: (§3)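 V79-171b cells in RPMI 1640 with 10% FCS, held at maximum nontoxic drug level. Made hypoxic by 95% N2/5% CO2 purge for 1 h, then X-irradiated at room temperature (320 kV, ca. 1.5 Gy/min). Drug medium replaced and colonies (≥50 cells) scored at 6-7 days, 37 °C. SER = ratio of doses giving 25% survival on hypoxic curves without vs with drug.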
# Mus musculus = test: In vivo radiosensitizing activity measured as maximum tolerated dose in mice.; type: functional
# [6] = Plating efficiency of drug treated irradiated tumors relative to irradiated only group; type: ADME
# How it was run: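 Mice bearing KHT fibrosarcoma (200–500 mg, hypoxic fraction ca. 20%) given vehicle or compound ip 30–120 min before 15 Gy X-rays. Tumours were excised 18 h later, dissociated to single cells and plated in soft agar. Colonies were stained and counted after 12–16 days. Plating efficiency is relative to the irradiated-only group.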
# [7] = Sensitizer enhancement ratio(SER) determined at the maximum nontoxic dose by measuring the number of cells killed at a conc 1.5 mM (in vitro); type: functional, Cricetulus griseus; how it was run: as §3
# [8] = Sensitizer enhancement ratio(SER) determined at the maximum nontoxic dose by measuring the number of cells killed at a conc […] (in vitro); type: functional, Cricetulus griseus; how it was run: as §3
# V79 = test: as §1; type: functional; details: Cricetulus griseus; how it was run: as §2
# [9] = Sensitizer enhancement ratio(SER) determined at the maximum nontoxic dose by measuring the number of cells killed at a conc 0.75 mM (in vitro); type: functional, Cricetulus griseus
# [10] = Sensitizer enhancement ratio(SER) determined at the maximum nontoxic dose by measuring the number of cells killed at a conc 1.9 (in vitro); type: functional, Cricetulus griseus; how it was run: as §3
# [11] = Sensitizer enhancement ratio(SER) determined at the maximum nontoxic dose by measuring the number of cells killed at a conc 0.38 mM (in vitro); type: functional, Cricetulus griseus; how it was run: as §3
# [12] = Sensitizer enhancement ratio(SER) determined at the maximum nontoxic dose by measuring the number of cells killed at a conc 10 mM (in vitro); type: functional, Cricetulus griseus
SMILES,logD [1],Hypoxic selectivity ratio (IC50 oxic / IC50 hypoxic) [2],C1.6 (Cricetulus griseus),SER [5],MTD (Mus musculus),Fold reduction [6],other results
COC(=O)C1CCN1CC(O)Cn1ccnc1[N+](=O)[O-] (stereo unspecified),-0.29,1,,,,,SER [3]: 2.1
O=[N+]([O-])c1nccn1CC(O)CN1CCC1 (stereo unspecified),-1.51,1,,,,,SER [4]: 2
O=[N+]([O-])c1nccn1CC(O)CNC1C2CCC(C2)[C@@H]1Br (stereo partly specified),1.36,1.3,0.35 mM,2.1,,,
CC1CCCC2C1N2CC(O)Cn1ccnc1[N+](=O)[O-] (stereo unspecified),1.55,1,0.75 mM,,500 mg/kg,2.1,SER [7]: 2
O=[N+]([O-])c1nccn1CC(O)CN1C2C3CCC(C3)C21 (stereo unspecified),1.6,1.4,3 mM,1.6,,,
O=[N+]([O-])c1nccn1CC(O)CN1C2CCCC21 (stereo unspecified),0.37,2,0.48 mM,,450 mg/kg,6.1,SER [8]: 2
O=[N+]([O-])c1nccn1CC(O)CN1CC1 (stereo unspecified),0.33,50,0.33 mM,,100 mg/kg,6.7,SER [8]: 1.9
O=[N+]([O-])c1nccn1CC(O)CN1C2CCCCCCC21 (stereo unspecified),1.84,1.2,0.75 mM,2.1,500 mg/kg,2.6,
O=[N+]([O-])c1nccn1CC(O)CN1C2CCOCC21 (stereo unspecified),0.07,,,,800 mg/kg,5.7,Cytotoxicity (V79): Unstable; SER [8]: 1.3
O=[N+]([O-])c1nccn1CC(O)CNC1COCC[C@@H]1Br (stereo partly specified),-0.17,1.2,1.8 mM,1.8,1500 mg/kg,13,
O=[N+]([O-])c1nccn1CC(O)CN1C2CCCCCC21 (stereo unspecified),1.44,1.4,1 mM,1.7,,,
CCOC(=O)C1CCC2C(C1)N2CC(O)Cn1ccnc1[N+](=O)[O-] (stereo unspecified),1.13,1.1,3 mM,2,,,
O=[N+]([O-])c1nccn1CC(O)CNC1CCCC[C@@H]1Br (stereo partly specified),1.21,2.5,0.35 mM,,700 mg/kg,4.5,SER [9]: 2.4
O=[N+]([O-])c1nccn1CC(O)CNC1CCC[C@H]1Br (stereo partly specified),0.43,2.5,0.75 mM,,1000 mg/kg,4.3,SER [7]: 2.3
O=[N+]([O-])c1nccn1CC(O)CN1C2CCCCC21 (stereo unspecified),1.07,1.6,0.35 mM,,400 mg/kg,3.91,SER [10]: 1.9
O=[N+]([O-])c1nccn1CC(O)CN1C2CCc3ccccc3C21 (stereo unspecified),2.15,1.2,,,,,SER [11]: 1.2
O=C(O)C1CCN1CC(O)Cn1ccnc1[N+](=O)[O-] (stereo unspecified),-2.02,1,,,,,SER [12]: 2.3
